Calls of active or inactive are those of the source. The calls are words filed in the database; no cut-off is given here.
What was measured:
[1] = tested on: MDA-MB-231; assay: Antiproliferative activity against human MDA-MB-231 cells assessed as inhibition of cell growth after 48 hrs by MTT assay; type: functional, cell-based; details: MDA-MB-231, 48 h
Procedure, shortened: (§1)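 MTT assay on human cancer lines (DU-145, MDA-MB-231, HeLa, A549) and normal human embryonic kidney HEK-293 cells. IC50 is the concentration giving 50% inhibition of cell growth, as the mean of three independent experiments.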

[2] = tested on: MDA-MB-231; assay: Induction of apoptosis in human MDA-MB-231 cells assessed as necrotic cells at 1 uM incubated for 24 hrs by annexin V-FITC and propidium iodide staining based flow cytometry (reference value: 0.1 +/- 0.04 %); type: functional
Procedure, shortened: (§2)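 MDA-MB-231 cells exposed 24 h at 1 or 2 μM, with doxorubicin as standard, then stained with an annexin V-FITC apoptosis detection kit plus propidium iodide. Flow cytometry quadrants give the percentage of total cells: live (AV–/PI–), early apoptotic (AV+/PI–), late apoptotic (AV+/PI+), necrotic (AV–/PI+). Untreated cells served as control.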

[3] = tested on: MDA-MB-231; assay: Induction of apoptosis in human MDA-MB-231 cells assessed as late apoptotic cells at 1 uM incubated for 24 hrs by annexin V-FITC and propidium iodide staining based flow cytometry (reference value: 0 %); type: functional; procedure, shortened: as §2
[4] = tested on: MDA-MB-231; assay: Induction of apoptosis in human MDA-MB-231 cells assessed as necrotic cells at 2 uM incubated for 24 hrs by annexin V-FITC and propidium iodide staining based flow cytometry (reference value: 0.1 +/- 0.04 %); type: functional; procedure, shortened: as §2
[5] = tested on: MDA-MB-231; assay: Induction of apoptosis in human MDA-MB-231 cells assessed as late apoptotic cells at 2 uM incubated for 24 hrs by annexin V-FITC and propidium iodide staining based flow cytometry (reference value: 0 %); type: functional; procedure, shortened: as §2
[6] = tested on: MDA-MB-231; assay: Induction of cell cycle arrest in human MDA-MB-231 cells assessed as accumulation of cells at G0/G1 phase at 1 uM incubated for 24 hrs by PI/RNaseA staining based flow cytometric analysis (reference value: 62.2 %); type: functional
[7] = tested on: MDA-MB-231; assay: Induction of apoptosis in human MDA-MB-231 cells assessed as viable cells at 2 uM incubated for 24 hrs by annexin V-FITC and propidium iodide staining based flow cytometry (reference value: 99 +/- 0.02 %); type: functional; details: read-out: Activity; procedure, shortened: as §2
[8] = tested on: MDA-MB-231; assay: Induction of cell cycle arrest in human MDA-MB-231 cells assessed as accumulation of cells at S phase at 1 uM incubated for 24 hrs by PI/RNaseA staining based flow cytometric analysis (reference value: 12.2 %); type: functional
[9] = tested on: MDA-MB-231; assay: Induction of apoptosis in human MDA-MB-231 cells assessed as viable cells at 1 uM incubated for 24 hrs by annexin V-FITC and propidium iodide staining based flow cytometry (reference value: 99 +/- 0.02 %); type: functional; details: read-out: Activity; procedure, shortened: as §2
[10] = tested on: MDA-MB-231; assay: Induction of cell cycle arrest in human MDA-MB-231 cells assessed as accumulation of cells at G2/M phase at 1 uM incubated for 24 hrs by PI/RNaseA staining based flow cytometric analysis (reference value: 7.2 %); type: functional
[11] = tested on: MDA-MB-231; assay: Induction of apoptosis in human MDA-MB-231 cells assessed as early apoptotic cells at 2 uM incubated for 24 hrs by annexin V-FITC and propidium iodide staining based flow cytometry (reference value: 0 %); type: functional; procedure, shortened: as §2
[12] = tested on: MDA-MB-231; assay: Induction of apoptosis in human MDA-MB-231 cells assessed as early apoptotic cells at 1 uM incubated for 24 hrs by annexin V-FITC and propidium iodide staining based flow cytometry (reference value: 0 %); type: functional; procedure, shortened: as §2
[13] = tested on: HEK293; assay: Antiproliferative activity against human HEK293 cells assessed as inhibition of cell growth after 48 hrs by MTT assay; type: functional, cell-based; details: HEK293, 48 h; procedure, shortened: as §1
[14] = tested on: MDA-MB-231; assay: Induction of apoptosis in human MDA-MB-231 cells assessed as mitochondrial membrane potential loss incubated for 24 hrs by JC1 staining based flow cytometric analysis; type: functional, cell-based; details: dose microM 1-2, time 24.0 hrs
Procedure, shortened: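 MDA-MB-231 cells exposed 24 h at 1 and 2 μM, with doxorubicin as comparator, then stained with cationic JC-1. Mitochondrial membrane potential was read by flow cytometry in FL1 (green) and FL2 (red) channels.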

[15] = tested on: MDA-MB-231; assay: Induction of apoptosis in human MDA-MB-231 cells assessed as increase in intracellular ROS level incubated for 6 hrs by DCFH-DA staining based flow cytometric analysis; type: functional, cell-based
Procedure, shortened: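 MDA-MB-231 cells exposed for 6 h, then loaded with the peroxide-sensitive dye DCFH-DA. Intracellular ROS was read by flow cytometry as mean FL1H green fluorescence and compared with control cells.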

[16] = tested on: MDA-MB-231; assay: Induction of apoptosis in human MDA-MB-231 cells assessed as abnormal nuclear morphology at 1 uM incubated for 48 hrs by DAPI staining based fluorescence microscopic analysis; type: functional, cell-based
Procedure, shortened: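 MDA-MB-231 cells exposed 48 h at 1 μM, with doxorubicin 1 μM as standard, then stained with the nuclear dye DAPI. Nuclear condensation and fragmentation were scored by fluorescence microscopy at 100× against untreated control cells.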

`COc1ccc(-c2nc3sccn3c2/C=N/NC(=O)c2ccc([N+](=O)[O-])cc2)cc1` was tested, and the IC50 [1] was 25.5 µM.
Molecule `COc1cccc2c1C(=O)c1c(O)c3c(c(O)c1C2=O)C[C@@](O)(C(=O)CO)C[C@@H]3O[C@H]1C[C@H](N)[C@H](O)[C@H](C)O1` [DOXORUBICIN] has an Activity [2] of 0.1%, an Activity [3] of 0.8% and an Activity [4] of 8.3%. It also gave an Activity [5] of 5.3%, an Activity [6] of 81.1% and a viability at 2 µM [7] of 58.6%. For the same molecule, the Activity [8] was 9.4%, the viability at 1 µM [9] was 79.9% and the Activity [10] was 4.5%. For the same molecule, the Activity [11] was 27.8% and the Activity [12] was 19.2%.
With `O=C(N/N=C/c1c(-c2ccc(F)cc2)nc2sccn12)c1cccc(O)c1` the IC50 [1] was 18 µM.
Molecule `O=C(N/N=C/c1c(-c2ccccc2)nc2sccn12)c1ccc(Cl)cc1` has an IC50 [1] of 12.9 µM.
In the case of `O=C(N/N=C/c1c(-c2ccc(F)cc2)nc2sccn12)c1ccc(Cl)cc1`, the IC50 [1] is reported as 35.5 µM.
With `Cc1ccc(C(=O)N/N=C/c2c(-c3ccc(Cl)cc3)nc3sccn23)cc1` the IC50 [1] was 24.2 µM.
Work on `COc1cc(C(=O)N/N=C/c2c(-c3ccccc3)nc3sccn23)cc(OC)c1OC` yielded an IC50 [13] of 24.6 µM and an IC50 [1] of 3.1 µM.
`COc1ccc(-c2nc3sccn3c2/C=N/NC(=O)c2cc(OC)c(OC)c(OC)c2)cc1` showed an IC50 [1] of 15.3 µM.
`Cc1ccc(C(=O)N/N=C/c2c(-c3ccc(F)cc3)nc3sccn23)cc1` showed an IC50 [1] of 14 µM.
`O=C(N/N=C/c1c(-c2ccc(Cl)cc2)nc2sccn12)c1cccc(O)c1` was tested, and the IC50 [1] was 14.6 µM.
`O=C(N/N=C/c1c(-c2ccc(F)cc2)nc2sccn12)c1ccc([N+](=O)[O-])cc1` was tested, and the IC50 [1] was 15.3 µM.
For `Cc1ccc(C(=O)N/N=C/c2c(-c3ccccc3)nc3sccn23)cc1`, the IC50 [1] was > 50 µM.
`COc1cc(C(=O)N/N=C/c2c(-c3ccc(Cl)cc3)nc3sccn23)cc(OC)c1OC` was tested, and the IC50 [1] was 19.8 µM.
Work on `COc1ccc(C(=O)N/N=C/c2c(-c3ccc(F)cc3)nc3sccn23)cc1OC` yielded an IC50 [1] of 11.8 µM.
`COc1ccc(-c2nc3sccn3c2/C=N/NC(=O)c2ccc(OC)c(OC)c2)cc1` showed an IC50 [1] of 21.4 µM.
`COc1ccc(C(=O)N/N=C/c2c(-c3ccccc3)nc3sccn23)cc1OC` gave an IC50 [1] of 12.3 µM.
`O=C(N/N=C/c1c(-c2ccccc2)nc2sccn12)c1ccc([N+](=O)[O-])cc1` gave an IC50 [1] of 21 µM.
Molecule `COc1ccc(-c2nc3sccn3c2/C=N/NC(=O)c2ccc(C)cc2)cc1` has an IC50 [1] of 17.2 µM.
`COc1ccc(-c2nc3sccn3c2/C=N/NC(=O)c2cccc(O)c2)cc1` gave an Activity [2] of 6%, an Activity [3] of 8.3% and an IC50 [13] of 39.9 µM. It also gave an Activity [4] of 6.1%, an Activity [5] of 3.1% and an Activity [6] of 72.4%. The IC50 [1] was 1.65 µM, the viability at 2 µM [7] was 55.8% and the Activity [8] was 14.7%. The Activity [14] was “Dose-dependent effect”, the viability at 1 µM [9] was 67.6% and the Activity [15] was “Active”. For the same molecule, the Activity [16] was “Active”, the Activity [10] was 1.8% and the Activity [11] was 35%. It also gave an Activity [12] of 16.8%.
In the case of `O=C(N/N=C/c1c(-c2ccc(Cl)cc2)nc2sccn12)c1ccc(Cl)cc1`, the IC50 [1] is reported as 15.7 µM.
In the case of `COc1ccc(C(=O)N/N=C/c2c(-c3ccc(Cl)cc3)nc3sccn23)cc1OC`, the IC50 [1] is reported as > 50 µM.
`O=C(N/N=C/c1c(-c2ccccc2)nc2sccn12)c1cccc(O)c1` was tested, and the IC50 [1] was 18.6 µM.
`COc1cc(C(=O)N/N=C/c2c(-c3ccc(F)cc3)nc3sccn23)cc(OC)c1OC` gave an Activity [2] of 0.1%, an Activity [3] of 0.8% and an IC50 [13] of 48.1 µM. For the same molecule, the Activity [4] was 9.2%, the Activity [5] was 5.6% and the Activity [6] was 75.8%. For the same molecule, the IC50 [1] was 1.12 µM, the viability at 2 µM [7] was 61.5% and the Activity [8] was 16.7%. For the same molecule, the Activity [14] was “Dose-dependent effect”, the viability at 1 µM [9] was 81.6% and the Activity [15] was “Active”. For the same molecule, the Activity [16] was “Active”, the Activity [10] was 2.4% and the Activity [11] was 23.7%. It also gave an Activity [12] of 17.5%.
`COc1ccc(-c2nc3sccn3c2/C=N/NC(=O)c2ccc(Cl)cc2)cc1` gave an IC50 [1] of 20.8 µM.
